The record followed here is ChEMBL document CHEMBL1828518, “Arylazolylthioacetanilide. Part 8: Design, synthesis and biological evaluation of novel 2-(2-(2,4-dichlorophenyl)-2H-1,2,4-triazol-3-ylthio)-N-arylacetamides as potent HIV-1 inhibitors” (Eur J Med Chem, 2011).

Data set [1] has as its system Human immunodeficiency virus 1. As to the kind of experiment: Antiviral activity against HIV-1 3B harboring RT E138K mutant infected in human MT4 cells assessed as inhibition of virus-induced syncytium formation after 5 days by MTT assay. Type of data set: functional, organism-based. Particulars: Human immunodeficiency virus 1, 3B, MT4, 120 h. In outline: (§1)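 Exponentially growing MT-4 cells, pelleted and resuspended at 6 × 10⁵ cells/mL, were infected with virus stock at 100-300 CCID50. Test compounds were added at infection as serial fivefold dilutions, in triplicate wells. After 5 days, viability was read by MTT reduction at 540 and 690 nm using the median OD of three wells.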
Background: Formazan colour is commonly taken as a measure of viable cells.

Data set [2] can be described thus: Selectivity index, ratio of CC50 for human MT4 cells to EC50 for HIV-1 3B infected in human MT4 cells. Particulars: uninfected and infected with HIV-1 3B, read-out: Ratio CC50/EC50. The class given is toxicity, cell-based. The method, boiled down: (§2)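 Selectivity index calculated as CC50 divided by EC50. Both values come from MTT readings taken 5 days after infection, on mock-infected and virus-infected MT-4 cells run in parallel.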

Data set [3] relates to Human immunodeficiency virus 2. As to the kind of experiment: Antiviral activity against HIV-2 ROD infected in human MT4 cells assessed as inhibition of virus-induced syncytium formation after 5 days by MTT assay. The class given is functional, organism-based. Particulars: Human immunodeficiency virus 2, ISOLATE ROD, MT4, 120 h. In outline: (§3)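 MT-4 cells (exponentially growing, spun 5 min at 1000 rpm, resuspended at 6 × 10⁵ cells/mL) infected with HIV-1 IIIB or HIV-2 ROD at 100–300 CCID50. Compounds added at infection in triplicate wells as serial fivefold dilutions, with untreated infected and mock-infected controls. Viability read by MTT at 540 and 690 nm after 5 days, from the median OD of three wells.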

A short description of data set [4]: Cytotoxicity against human MT4 cells assessed as cell viability after 5 days by MTT assay. The class given is cell-based. The method, boiled down: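 MT-4 cells at 6 × 10⁵ cells/mL, mock-infected with culture medium and run in parallel with the antiviral plates. Test compounds given as serial fivefold dilutions in triplicate wells. After 5 days viability read by MTT reduction to formazan at 540 and 690 nm, using the median OD of three wells.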

Data set [5] concerns Human immunodeficiency virus 1. The data set is described as follows: Antiviral activity against HIV-1 3B harboring RT Y181C mutant infected in human MT4 cells assessed as inhibition of virus-induced syncytium formation after 5 days by MTT assay. Type of data set: functional, organism-based. In outline: as §1
In data set [6] the test system is Human immunodeficiency virus 1. As to the kind of experiment: Ratio of EC50 for HIV-1 3B harboring RT L100I mutant infected in human MT4 cells to EC50 for wild type HIV-1 3B infected in human MT4 cells. The class given is functional. The method, boiled down:
(§4)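 Fold resistance is the EC50 against the drug-resistant strain divided by the EC50 against wild-type HIV-1 IIIB. Both values come from the same MT-4 assay: 5-day infection, MTT viability read-out, and serial fivefold compound dilutions in triplicate wells.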

In data set [7] the test system is Human immunodeficiency virus 1. The data set is described as follows: Antiviral activity against HIV-1 3B harboring RT Y188L mutant infected in human MT4 cells assessed as inhibition of virus-induced syncytium formation after 5 days by MTT assay. The class given is functional, organism-based. The method, boiled down: as §1
Data set [8] has as its system Human immunodeficiency virus 1. The data set is described as follows: Ratio of EC50 for HIV-1 3B harboring RT K103N mutant infected in human MT4 cells to EC50 for wild type HIV-1 3B infected in human MT4 cells. The class given is functional. In outline: as §4
The test system of data set [9] is Human immunodeficiency virus 1. As to the kind of experiment: Antiviral activity against HIV-1 3B harboring RT F227L and V106A mutant infected in human MT4 cells assessed as inhibition of virus-induced syncytium formation after 5 days by MTT assay. The class given is functional, organism-based. In outline: as §1
Data set [10] has as its system Human immunodeficiency virus 1. As to the kind of experiment: Antiviral activity against HIV-1 3B infected in human MT4 cells assessed as inhibition of virus-induced syncytium formation after 5 days by MTT assay. The class given is functional, organism-based. To be noted: Human immunodeficiency virus 1, 3B, MT4, 120 h. In outline:
as §3

For data set [11], the system named is Human immunodeficiency virus 1. As to the kind of experiment: Antiviral activity against HIV-1 3B harboring RT K103N mutant infected in human MT4 cells assessed as inhibition of virus-induced syncytium formation after 5 days by MTT assay. Type of data set: functional, organism-based. Particulars: Human immunodeficiency virus 1, 3B, MT4, 120 h. In outline:
as §1

Data set [12] is described as follows: Selectivity index, ratio of CC50 for human MT4 cells to EC50 for HIV-2 ROD infected in human MT4 cells. Particulars: uninfected and infected with HIV-2 ROD, read-out: Ratio CC50/EC50. Type of data set: toxicity, cell-based. The method, boiled down:
as §2

Data set [13] has as its system Human immunodeficiency virus 1. As to the kind of experiment: Antiviral activity against HIV-1 3B harboring RT L100I mutant infected in human MT4 cells assessed as inhibition of virus-induced syncytium formation after 5 days by MTT assay. The class given is functional, organism-based. To be noted: Human immunodeficiency virus 1, 3B, MT4, 120 h. In outline: as §1

The target in data set [14] is Human immunodeficiency virus type 1 reverse transcriptase (Human immunodeficiency virus 1, UniProt Q72547). The data set is described as follows: Inhibition of HIV-1 reverse transcriptase assessed as inhibition of biotin-dUTP incorporation […] by colorimetry. In outline:
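Purified recombinant HIV-1 RT with a […] template primer. Read-out is colorimetric detection of biotin-dUTP incorporated into the homopolymer template primer, with nucleotides linked to the microtiter plate.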

The subject of data set [15] is Human immunodeficiency virus 1. As to the kind of experiment: Ratio of EC50 for HIV-1 3B harboring RT E138K mutant infected in human MT4 cells to EC50 for wild type HIV-1 3B infected in human MT4 cells. The class given is functional. In outline:
as §4

For data set [16], the system named is Human immunodeficiency virus 1. As to the kind of experiment: Antiviral activity against HIV-1 3B harboring RT K103N and Y181C mutant infected in human MT4 cells assessed as inhibition of virus-induced syncytium formation after 5 days by MTT assay. The class given is functional, organism-based. In outline:
as §1

Calls of active or inactive are those of the source. No cut-off for these calls is given here.

One may read the EC50 as the concentration that produces a half-maximal response. The CC50 is the concentration that lowers cell viability or growth by half. As usually defined, the IC50 is the concentration needed to halve the response being measured. For the compound `COC(=O)c1ccc(NC(=O)CSc2ncnn2-c2ccc(Cl)cc2Cl)c(Br)c1`, the EC50 in data set [1] is at least 15.2 µM; in data set [3], above 59.3 µM; in [10] it was 4.13 µM; in data set [11] it was 7.73 µM; in data set [13], 6.95 µM. For the same compound, the figures for the selectivity ratio in data set [2] and in data set [12] were 14 and below 1, respectively. For the same compound, in data set [4], the 50% cytotoxic concentration (CC50) at 120 h was 59.3 µM. The inhibition entry in data set [5], in data set [7], in data set [9] and in data set [16] was “inactive” throughout. Further, the “Ratio EC50” value is 2 in data set [6], 2.2 in data set [8] and “>=4.3” in data set [15]. In data set [14], the IC50 came to 385 µM.
As to `CCOC(=O)c1ccc(NC(=O)CSc2ncnn2-c2ccc(Cl)cc2Cl)c(Br)c1`, the EC50 in [1] is above 38.7 µM; in data set [3], above 33.1 µM; in data set [10] it was 4.68 µM; in data set [11], 9.54 µM; in [13] it was 10.8 µM. Besides, the selectivity ratio is 7 in data set [2] and below 1 in data set [12]. In addition, the CC50 at 120 h in data set [4] came out at 33.1 µM. For the same compound, the inhibition entry in [5], in data set [7], in data set [9] and in [16] was “inactive” throughout. For the same compound, the figures for the “Ratio EC50” value in [6], in data set [8] and in data set [15] were 1.9, 1.6 and above 6.7, respectively. Also, the IC50 in data set [14] was found to be 297 µM.
Consider `O=C(CSc1ncnn1-c1ccc(Cl)cc1Cl)Nc1ccccc1Br`, for which the EC50 was 28.2 µM in [1]; above 95.1 µM in data set [3]; 4.85 µM in data set [10]; 8.36 µM in data set [11]; 25.7 µM in [13]. In addition, the selectivity ratio in data set [2] is 20; in [12] it was below 1. Also, the cytotoxic concentration (CC50) at 120 h in [4] turned out to be 95.1 µM. Besides, the inhibition result in data set [5], in [7], in [9] and in data set [16] was “inactive” in each case. Further, the “Ratio EC50” value in [6] is 6; in data set [8], 1.9; in data set [15], 6.6.
For `O=C(CSc1ncnn1-c1ccc(Cl)cc1Cl)Nc1ccccc1[N+](=O)[O-]`, the concentration for a half-maximal effect (EC50) in [1] was 9.45 µM; in [3], above 187 µM; in data set [10], 2.78 µM; in data set [11] it was 7.42 µM; in data set [13], 8.51 µM. Besides, the selectivity ratio was 67 in data set [2] and below 1 in [12]. Also, the CC50 at 120 h in data set [4] stood at 187 µM. Moreover, the inhibition result in [5], in [7], in data set [9] and in [16] was “inactive” each time. In addition, the “Ratio EC50” value in data set [6] was 2.1; in data set [8], 1.8; in data set [15] it was 2.3. Moreover, the IC50 in data set [14] is above 471 µM.
